This note sets out measurements from ChEMBL document CHEMBL3813688, “Synthesis, antitumor activity and mechanism of action of novel 1,3-thiazole derivatives containing hydrazide-hydrazone and carboxamide moiety” (Bioorg Med Chem Lett, 2016).

In brackets after ≈: the same amount, converted by molar mass. A value given as a limit tells only on which side of the number the result lay.

A short description of data set [1]: Cytotoxicity against human BCG823 cells assessed as cell growth inhibition after 72 hrs by MTT assay. Type of data set: functional, cell-based. Conditions: BCG823, 72 h. Put shortly: (§1)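 MTT growth assay in human cancer lines (MCF-7, HepG2, BGC-823, HeLa, A549), 72 h after treatment; 5-fluorouracil as reference. IC50 (μg/mL) taken as concentration giving 50% growth inhibition versus untreated control.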

In data set [2] the test system is HeLa. Briefly: Cytotoxicity against human HeLa cells assessed as cell growth inhibition after 72 hrs by MTT assay. Type of data set: functional, cell-based. Put shortly:
as §1

Data set [3] has as its system MCF7. Briefly: Cytotoxicity against human MCF7 cells assessed as cell growth inhibition after 72 hrs by MTT assay. It is filed as functional, cell-based. Conditions: MCF7, 72 h. Summed up: as §1
Data set [4] has as its system HepG2. The data set can be described thus: Cytotoxicity against human HepG2 cells assessed as cell growth inhibition after 72 hrs by MTT assay. It is filed as functional, cell-based. Conditions: HepG2, 72 h. Summed up:
as §1

For data set [5], the system named is A549. The data set can be described thus: Cytotoxicity against human A549 cells assessed as cell growth inhibition after 72 hrs by MTT assay. Type of data set: functional, cell-based. Conditions: A549, 72 h. Summed up: as §1
Data set [6] has as its system MCF-7, HepG2, BGC-823, HeLa, A549 cancer cell lines (Homo sapiens). Briefly: Cytotoxicity against human MCF-7, HepG2, BGC-823, HeLa and A549 cells assessed as cell growth inhibition at 20 ug/ml after 72 hrs by MTT assay. As to conditions: read-out: GI.
In data set [7] the test system is MCF7. The data set can be described thus: Cytotoxicity against human MCF7 cells assessed as cell growth inhibition at 20 ug/ml after 72 hrs by MTT assay. Conditions: MCF7, 72 h, read-out: GI. Type of data set: functional.
The subject of data set [8] is HeLa. Briefly: Cytotoxicity against human HeLa cells assessed as cell growth inhibition at 20 ug/ml after 72 hrs by MTT assay. As to conditions: read-out: GI. Type of data set: functional.
Data set [9] is described as follows: Cytotoxicity against human BCG823 cells assessed as cell growth inhibition at 20 ug/ml after 72 hrs by MTT assay. Type of data set: functional. Conditions: BCG823, 72 h, read-out: GI.
Data set [10] has as its system A549. The data set can be described thus: Cytotoxicity against human A549 cells assessed as cell growth inhibition at 20 ug/ml after 72 hrs by MTT assay. Type of data set: functional. Conditions: A549, 72 h, read-out: GI.
Data set [11] relates to HepG2. Briefly: Cytotoxicity against human HepG2 cells assessed as cell growth inhibition at 20 ug/ml after 72 hrs by MTT assay. It is filed as functional. Conditions: HepG2, 72 h, read-out: GI.

`CN(C(=O)NC(=O)c1ccc([N+](=O)[O-])cc1)c1nc(C(F)(F)F)c(C(=O)N/N=C/c2cccc(C(F)(F)F)c2)s1`: the IC50 in data set [1] was 1.67 µg/mL (≈ 2.84 µM); in the data set with HeLa [2], 4.12 µg/mL (≈ 7 µM); in the data set with MCF7 [3], 4.39 µg/mL (≈ 7.46 µM); in the data set with HepG2 [4] it was 4.73 µg/mL (≈ 8.04 µM); in the data set on A549 [5] it was 5.42 µg/mL (≈ 9.21 µM).

For `CN(C(=O)NC(=O)c1c(F)cccc1F)c1nc(C(F)(F)F)c(C(=O)N/N=C/c2ccccc2C(F)(F)F)s1`, the IC50 in [1] was found to be 16.9 µg/mL (≈ 29.3 µM); in the data set with HeLa [2] it was 19.6 µg/mL (≈ 33.8 µM); with MCF7 [3] it was 20.4 µg/mL (≈ 35.3 µM); in the data set on HepG2 [4], 26.1 µg/mL (≈ 45 µM); with A549 [5], 17.9 µg/mL (≈ 30.9 µM).

In the case of `CN(C(=O)NC(=O)c1ccccc1[N+](=O)[O-])c1nc(C(F)(F)F)c(C(=O)N/N=C/c2ccc([N+](=O)[O-])cc2)s1`, the 50% inhibitory concentration (IC50) amounted to 15.7 µg/mL (≈ 27.7 µM) in data set [1]; 18.4 µg/mL (≈ 32.6 µM) in the data set on HeLa [2]; 21.2 µg/mL (≈ 37.5 µM) with MCF7 [3]; 25.2 µg/mL (≈ 44.6 µM) with HepG2 [4]; 17.6 µg/mL (≈ 31.2 µM) in the data set on A549 [5].

As for `CN(C(=O)NC(=O)c1cccc(C(F)(F)F)c1)c1nc(C(F)(F)F)c(C(=O)N/N=C/c2ccccc2C(F)(F)F)s1`, the 50% inhibitory concentration (IC50) in data set [1] was determined as 7.29 µg/mL (≈ 11.9 µM); in the data set on HeLa [2], 7.37 µg/mL (≈ 12.1 µM); with MCF7 [3], 7.69 µg/mL (≈ 12.6 µM); in the data set on HepG2 [4], 10.4 µg/mL (≈ 17 µM); with A549 [5], 12.1 µg/mL (≈ 19.8 µM).

On to `CCOC(=O)c1sc(NC)nc1C`, for which the inhibition at 72 h, 20 ug/ml in data set [6] was < 10%. The inhibition of growth at 20 µg/mL (with MCF7 [7]; with HeLa [8]; in data set [9]; in the data set on A549 [10]; with HepG2 [11]) was < 10% throughout.

For the compound `CN(C(=O)NC(=O)c1ccc(C(F)(F)F)cc1)c1nc(C(F)(F)F)c(C(=O)N/N=C/c2cc(C(F)(F)F)cc(C(F)(F)F)c2)s1`, the half-maximal inhibitory concentration (IC50) was found to be 1.77 µg/mL (≈ 2.61 µM) in [1]; 5.78 µg/mL (≈ 8.51 µM) in the data set with HeLa [2]; 7.37 µg/mL (≈ 10.8 µM) in the data set on MCF7 [3]; 8.35 µg/mL (≈ 12.3 µM) with HepG2 [4]; 5.9 µg/mL (≈ 8.68 µM) with A549 [5].

With `CN(C(=O)NC(=O)c1ccccc1F)c1nc(C(F)(F)F)c(C(=O)N/N=C/c2cc(C(F)(F)F)cc(C(F)(F)F)c2)s1`, the IC50 in [1] worked out at 4.23 µg/mL (≈ 6.72 µM); with HeLa [2], 4.98 µg/mL (≈ 7.91 µM); in the data set on MCF7 [3], 6.16 µg/mL (≈ 9.79 µM); in the data set on HepG2 [4], 4.47 µg/mL (≈ 7.1 µM); with A549 [5] it was 5.43 µg/mL (≈ 8.63 µM).

Consider `CN(C(=O)NC(=O)c1ccccc1F)c1nc(C(F)(F)F)c(C(=O)N/N=C/c2ccccc2C(F)(F)F)s1`, for which the concentration for half-maximal inhibition (IC50) in data set [1] is 4.67 µg/mL (≈ 8.32 µM); in the data set on HeLa [2] it was 10.1 µg/mL (≈ 18 µM); in the data set on MCF7 [3] it was 12.2 µg/mL (≈ 21.8 µM); in the data set with HepG2 [4] it was 5.39 µg/mL (≈ 9.6 µM); with A549 [5], 6.32 µg/mL (≈ 11.3 µM).

Regarding `CN(C(=O)NC(=O)c1ccc(F)c(F)c1)c1nc(C(F)(F)F)c(C(=O)N/N=C/c2ccccc2C(F)(F)F)s1`, the half-maximal inhibitory concentration (IC50) came to 3.66 µg/mL (≈ 6.32 µM) in data set [1]; 9.24 µg/mL (≈ 15.9 µM) in the data set with HeLa [2]; 8.21 µg/mL (≈ 14.2 µM) in the data set on MCF7 [3]; 10.4 µg/mL (≈ 17.9 µM) in the data set with HepG2 [4]; 6.96 µg/mL (≈ 12 µM) with A549 [5].

As for `CN(C(=O)NC(=O)c1ccccc1F)c1nc(C(F)(F)F)c(C(=O)N/N=C/c2ccc(C(F)(F)F)cc2)s1`, the IC50 came out at 3.87 µg/mL (≈ 6.89 µM) in data set [1]; 3.97 µg/mL (≈ 7.07 µM) with HeLa [2]; 4.98 µg/mL (≈ 8.87 µM) with MCF7 [3]; 4.56 µg/mL (≈ 8.12 µM) in the data set on HepG2 [4]; 5.68 µg/mL (≈ 10.1 µM) in the data set on A549 [5].

As to `CN(C(=O)NC(=O)c1ccc([N+](=O)[O-])cc1)c1nc(C(F)(F)F)c(C(=O)N/N=C/c2ccc([N+](=O)[O-])cc2)s1`, the IC50 in [1] worked out at 7.45 µg/mL (≈ 13.2 µM); in the data set with HeLa [2], 8.42 µg/mL (≈ 14.9 µM); in the data set on MCF7 [3], 9.24 µg/mL (≈ 16.3 µM); in the data set with HepG2 [4], 12.3 µg/mL (≈ 21.8 µM); in the data set on A549 [5] it was 8.98 µg/mL (≈ 15.9 µM).

On to `CN(C(=O)NC(=O)c1ccc(F)c(F)c1)c1nc(C(F)(F)F)c(C(=O)N/N=C/c2ccc([N+](=O)[O-])cc2)s1`, for which the IC50 in [1] is 2.99 µg/mL (≈ 5.37 µM); in the data set on HeLa [2], 5.08 µg/mL (≈ 9.13 µM); with MCF7 [3] it was 4.81 µg/mL (≈ 8.64 µM); with HepG2 [4], 6.23 µg/mL (≈ 11.2 µM); in the data set on A549 [5], 5.78 µg/mL (≈ 10.4 µM).

Regarding `Cc1nc(N(C)C(=O)NC(=O)c2c(F)cccc2F)sc1C(=O)N/N=C/c1cccc(C(F)(F)F)c1`, the concentration for half-maximal inhibition (IC50) in [1] was determined as 32.6 µg/mL (≈ 62.1 µM); with HeLa [2] it was 26.8 µg/mL (≈ 51 µM); in the data set on MCF7 [3], 28.1 µg/mL (≈ 53.6 µM); in the data set on HepG2 [4] it was 31.6 µg/mL (≈ 60.1 µM); in the data set with A549 [5] it was 30.3 µg/mL (≈ 57.7 µM).
